# Experimental data gathered from unrelated publications.
# Compare with care: the assays were run in different laboratories.
# Cell line: A498
# Read-out: cell growth or viability
SMILES,technique,tested at,time,measurement,value
COc1cc(-c2ccc(-c3ccc(C(=N)N)nc3)s2)cc(OC)c1OC,,,,GI50,4910 nM
COc1ccc(C(=O)/C=C/c2ccc3ccccc3c2)cc1S(N)(=O)=O,SRB,,48 h,GI50,14500 nM
CCC(=O)Nc1cc(Nc2cc(NC3CC3)n3ncc(C#N)c3n2)ccc1C,ATP luminescence,,72 h,IC50,1800 nM
S=C([S][Au-][P+](CCCCCC[P+]([Au-][S]C(=S)n1cccn1)(c1ccccc1)c1ccccc1)(c1ccccc1)c1ccccc1)n1cccn1,,,,GI50,1010 nM
CC(C)C[C@H](NC(=O)[C@H](Cc1ccccc1)NC(=O)c1cnccn1)B(O)O,ATP luminescence,,,IC50,7.7 nM
COc1ccc(C(=O)/C=C/c2cccc3ccccc23)cc1S(N)(=O)=O,SRB,10 µM,,inhibition,-7%
Cc1cc(C)n(C(=S)[S][Au][PH](CCCCCC[PH]([Au][S]C(=S)n2nc(C)cc2C)(c2ccccc2)c2ccccc2)(c2ccccc2)c2ccccc2)n1,,,,GI50,384 nM
COc1cc(Nc2nccc(-c3cnn4nc(OC)ccc34)n2)cc(C(F)(F)F)c1,ATP luminescence,,,IC50,430 nM
COc1cccc(Oc2ccccc2NC(=O)CNC(=O)c2cccc3ccccc23)c1,SRB,,48 h,GI50,115 nM
